Consider 1 compound from ChEMBL document CHEMBL1126893, “Synthesis and CLOGP correlation of imidooxy anticonvulsants” (J Med Chem, 1993).

Common to all, as to type: functional
Assay [1] concerns Mus musculus. Description: Anticonvulsant activity was measured by rotarod toxicity test on mice at 30 min at the dose of 300 mg/kg; number of animals protected/number of animals tested 0/4.
For assay [2], the system named is Mus musculus. Nature of the assay: Effective dose was measured in mouse by maximal electroshock method by ip administration. A digest of the protocol:
(§1)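 Phase II quantification in mice after ip dosing. ED50 (scMet or MES) measured at the time of peak effect. TD50 (rotorod neurologic deficit) measured at the time of peak neurologic deficit. Medians and 95% confidence limits by the Litchfield-Wilcoxon method. Protective index = TD50/ED50. Time of peak effect determined in the MES or scMet test.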

The subject of assay [3] is Mus musculus. Description: Time of peak effect of activity of compound was measured by both MES and sc Met test in mice. The procedure, abridged: as §1
Assay [4] has as its system Mus musculus. Nature of the assay: Anticonvulsant activity was measured by rotarod toxicity test on mice at 1 hr at the dose of 100 mg/kg; number of animals protected/number of animals tested, 0/2.
The test system of assay [5] is Mus musculus. Description: Anticonvulsant activity was measured by subcutaneous pentylenetetrazole test on mice at 4 hr at the dose of 300 mg/kg; number of animals protected/number of animals tested 0/1.
The test system of assay [6] is Mus musculus. Description: Anticonvulsant activity was measured by maximal electroshock test on mice at 0.25 hr at the dose of 100 mg/kg; number of animals protected/number of animals tested 0/2.
Assay [7] has as its system Mus musculus. Nature of the assay: Time of peak effect of toxicity of compound was measured by both MES and sc Met test in mice. A digest of the protocol:
as §1

For assay [8], the system named is Mus musculus. Description: Anticonvulsant activity was measured by subcutaneous pentylenetetrazole test on mice at 30 min at the dose of 300 mg/kg; number of animals protected/number of animals tested 1/1.
For assay [9], the system named is Mus musculus. Nature of the assay: Anticonvulsant activity was measured by rotarod toxicity test on mice at 4 h at the dose of 300 mg/kg; number of animals protected/number of animals tested 0/2.
For assay [10], the species on record is Mus musculus. Description: Protective index (TD50/ED50) value in scMET test in mice. A digest of the protocol:
as §1

Assay [11] concerns Mus musculus. Nature of the assay: Anticonvulsant activity was measured by maximal electroshock test on mice at 4 h at the dose of 300 mg/kg; number of animals protected/number of animals tested 0/1.
Assay [12] relates to Mus musculus. Description: Anticonvulsant activity was measured by rotarod toxicity teston mice at 0.25 hr at the dose of 100 mg/kg; number of animals protected/number of animals tested 0/2.
Assay [13] concerns Mus musculus. Description: Effective dose was measured in mouse by subcutaneous pentylenetetrazole method by ip administration. The procedure, abridged: as §1
The species entered for assay [14] is Mus musculus. Description: Protective index (TD50/ED50) value in MES test in mice.
The subject of assay [15] is Mus musculus. Nature of the assay: Anticonvulsant activity was measured by maximal electroshock test on mice at 30 min at the dose of 300 mg/kg; number of animals protected/number of animals tested 1/1.

Consider `O=C1CC2(CCCC2)C(=O)N1OCc1ccc(C(F)(F)F)cc1`, for which the Ratio in [1] worked out at 0; in [4], 0; in [5] it was 0; in [6], 0; in assay [8] it was 1; in assay [9], 0. Moreover, the Ratio in [11] is 0; in [12], 0; in assay [15], 1. Further, the ED50 in assay [2] and in assay [13] was 300 mg/kg each time. For the same compound, the figures for the TPE in assay [3] and in assay [7] were 2 and 0.25, respectively. The PI in assay [10] and in assay [14] was more than 1.7 throughout.
